# Test system: Human immunodeficiency virus 1
# Assay: Antiviral activity against wild type HIV1 NL4-3 infected in human TZM-bl cells assessed as reduction in viral infection measured after 1 day by luciferase reporter gene assay based luminiscence assay
# Assay type: functional, organism-based
# Details: Human immunodeficiency virus 1, NL4-3, TZM-bl, 24 h
# Outline: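 TZM-bl cells got a single-round infection with 800 TCID50 of NL4-3 at various compound concentrations, top concentration 100 ng/mL. Luminescence was read 1 day post-infection. EC50 is the concentration giving a 50% decrease in luciferase RLU versus control wells, determined in at least triplicate.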
row,Structure (SMILES),EC50 [nM]
1,CC(=O)N1CCN(C(=O)/C=C/c2cnc(Nc3ccc(C#N)cc3)nc2Oc2c(C)cc(C#N)cc2C)CC1,49.9
2,Cc1cc(C#N)cc(C)c1Oc1nc(Nc2ccc(C#N)cc2)nc(N)c1Br [ETRAVIRINE],1.45
3,CCOC(=O)/C=C/c1cnc(Nc2ccc(C#N)cc2)nc1Oc1c(C)cc(C#N)cc1C,18.7
4,Cc1cc(C#N)cc(C)c1Oc1nc(Nc2ccc(C#N)cc2)ncc1/C=C/C(=O)N1CCN(C=O)CC1,49.3
5,Cc1cc(C#N)cc(C)c1Oc1nc(Nc2ccc(C#N)cc2)ncc1/C=C/C(=O)NCC1CCN(S(C)(=O)=O)CC1,12.8
6,Cc1cc(C#N)cc(C)c1Oc1nc(Nc2ccc(C#N)cc2)ncc1/C=C/C(=O)NCCN1CCOCC1,3.44
7,Cc1cn([C@H]2C[C@H](N=[N+]=[N-])[C@@H](CO)O2)c(=O)[nH]c1=O [ZIDOVUDINE],7.5

# Test system: not listed separately
# Assay: Cytotoxicity against human TZM-bl cells assessed as reduction in cell viability measured after 1 day by CytoTox-Glo assay
# Assay type: cell-based
# Details: not given
# Outline: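 TZM-bl cells were cultured 1 day with various compound concentrations, in parallel with the antiviral assay, top concentration 100 ng/mL. Viable cells were measured by CytoTox-Glo. CC50 is the concentration causing a 50% reduction in cell viability.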
row,Structure (SMILES),CC50 at 24 h [nM]
1,CC(=O)N1CCN(C(=O)/C=C/c2cnc(Nc3ccc(C#N)cc3)nc2Oc2c(C)cc(C#N)cc2C)CC1,> 192
2,Cc1cc(C#N)cc(C)c1Oc1nc(Nc2ccc(C#N)cc2)nc(N)c1Br [ETRAVIRINE],> 229
3,CCOC(=O)/C=C/c1cnc(Nc2ccc(C#N)cc2)nc1Oc1c(C)cc(C#N)cc1C,> 227
4,Cc1cc(C#N)cc(C)c1Oc1nc(Nc2ccc(C#N)cc2)ncc1/C=C/C(=O)N1CCN(C=O)CC1,> 197
5,Cc1cc(C#N)cc(C)c1Oc1nc(Nc2ccc(C#N)cc2)ncc1/C=C/C(=O)NCC1CCN(S(C)(=O)=O)CC1,> 171
6,Cc1cc(C#N)cc(C)c1Oc1nc(Nc2ccc(C#N)cc2)ncc1/C=C/C(=O)NCCN1CCOCC1,> 190
7,Cc1cn([C@H]2C[C@H](N=[N+]=[N-])[C@@H](CO)O2)c(=O)[nH]c1=O [ZIDOVUDINE],> 6300

# Test system: not listed separately
# Assay: Selectivity index, ratio of CC50 for human TZM-bl cells to EC50 for wild type HIV1 NL4-3 infected in human TZM-bl cells
# Assay type: toxicity, cell-based
# Details: read-out: Ratio CC50/EC50
# Outline: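 Selectivity index is CC50/EC50, with both values from the TZM-bl assays: NL4-3 single-round luciferase infection and CytoTox-Glo viability, each over 1 day.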
row,Structure (SMILES),selectivity ratio
1,CC(=O)N1CCN(C(=O)/C=C/c2cnc(Nc3ccc(C#N)cc3)nc2Oc2c(C)cc(C#N)cc2C)CC1,> 4
2,CCOC(=O)/C=C/c1cnc(Nc2ccc(C#N)cc2)nc1Oc1c(C)cc(C#N)cc1C,> 12
3,Cc1cc(C#N)cc(C)c1Oc1nc(Nc2ccc(C#N)cc2)ncc1/C=C/C(=O)N1CCN(C=O)CC1,> 4
4,Cc1cc(C#N)cc(C)c1Oc1nc(Nc2ccc(C#N)cc2)ncc1/C=C/C(=O)NCC1CCN(S(C)(=O)=O)CC1,> 13
5,Cc1cc(C#N)cc(C)c1Oc1nc(Nc2ccc(C#N)cc2)ncc1/C=C/C(=O)NCCN1CCOCC1,> 56
6,Cc1cn([C@H]2C[C@H](N=[N+]=[N-])[C@@H](CO)O2)c(=O)[nH]c1=O [ZIDOVUDINE],> 1000

# Test system: Human immunodeficiency virus 1
# Assay: Antiviral activity against wild type HIV-1 3B infected in human MT4 cells assessed as inhibition of virus-induced cytopathic effect measured after 5 days by MTT assay
# Assay type: functional, organism-based
# Details: Human immunodeficiency virus 1, 3B, MT4, 120 h
# Outline: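 MT-4 cells at 6 × 10^5 cells/mL were infected with virus stock at 100–300 CCID50 in the presence of serial 5-fold compound dilutions, in triplicate wells. Viability was read by MTT reduction 5 days after infection, with absorbance at 540 and 690 nm and the median OD of three wells used. EC50 is the concentration giving 50% protection from viral cytopathicity.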
row,Structure (SMILES),EC50 [nM]
1,Cc1cc(C#N)cc(C)c1Oc1nc(Nc2ccc(C#N)cc2)ncc1/C=C/C(=O)NCCN1CCOCC1,8.5
2,Cc1cn([C@H]2C[C@H](N=[N+]=[N-])[C@@H](CO)O2)c(=O)[nH]c1=O [ZIDOVUDINE],18.3

# Test system: not listed separately
# Assay: Cytotoxicity against human MT4 cells assessed as reduction in cell viability measured after 5 days by MTT assay
# Assay type: cell-based
# Details: time 5 day
# Outline: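 Mock-infected MT-4 cells (6 × 10^5 cells/mL) were run in parallel with the infected wells, under serial 5-fold compound dilutions in triplicate. MTT viability was read after 5 days and the median OD of three wells used. CC50 is the concentration that reduced OD540 of the mock-infected cells by 50%.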
row,Structure (SMILES),CC50 at 120 h [µM]
1,Cc1cc(C#N)cc(C)c1Oc1nc(Nc2ccc(C#N)cc2)nc(N)c1Br [ETRAVIRINE],> 4.6
2,Cc1cc(C#N)cc(C)c1Oc1nc(Nc2ccc(C#N)cc2)ncc1/C=C/C(=O)NCCN1CCOCC1,22.4
3,Cc1cn([C@H]2C[C@H](N=[N+]=[N-])[C@@H](CO)O2)c(=O)[nH]c1=O [ZIDOVUDINE],> 7.5

# Test system: not listed separately
# Assay: Selectivity index, ratio of CC50 for human MT4 cells to EC50 for wild type HIV-1 3B infected in human MT4 cells
# Assay type: toxicity, cell-based
# Details: read-out: Ratio CC50/EC50
row,Structure (SMILES),selectivity ratio
1,Cc1cc(C#N)cc(C)c1Oc1nc(Nc2ccc(C#N)cc2)ncc1/C=C/C(=O)NCCN1CCOCC1,2630
2,Cc1cn([C@H]2C[C@H](N=[N+]=[N-])[C@@H](CO)O2)c(=O)[nH]c1=O [ZIDOVUDINE],> 410

# Test system: Human immunodeficiency virus 1
# Assay: Antiviral activity against HIV-1 harboring reverse transcriptase L100I mutant infected in human MT4 cells assessed as inhibition of virus induced cytopathic effect measured after 5 days by MTT assay
# Assay type: functional, organism-based
# Details: Human immunodeficiency virus 1, MT4, 120 h
# Outline: (§1)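 MT-4 cells, exponentially growing, resuspended at 6 × 10^5 cells/mL and infected with the mutant HIV-1 stock at 100–300 CCID50. Compounds were added as 5-fold serial dilutions, in triplicate wells, alongside mock-infected wells. After 5 days, viability was read by MTT reduction at 540 and 690 nm using the median OD of three wells. EC50 is the concentration giving 50% protection from viral cytopathogenicity.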
row,Structure (SMILES),EC50 [nM]
1,Cc1cc(C#N)cc(C)c1Oc1nc(Nc2ccc(C#N)cc2)nc(N)c1Br [ETRAVIRINE],10.2
2,Cc1cc(C#N)cc(C)c1Oc1nc(Nc2ccc(C#N)cc2)ncc1/C=C/C(=O)NCCN1CCOCC1,263
3,Cc1cn([C@H]2C[C@H](N=[N+]=[N-])[C@@H](CO)O2)c(=O)[nH]c1=O [ZIDOVUDINE],7

# Test system: Human immunodeficiency virus 1
# Assay: Antiviral activity against HIV-1 harboring reverse transcriptase K103N mutant infected in human MT4 cells assessed as inhibition of virus induced cytopathic effect measured after 5 days by MTT assay
# Assay type: functional, organism-based
# Details: Human immunodeficiency virus 1, MT4, 120 h
# Outline: as §1
row,Structure (SMILES),EC50 [nM]
1,Cc1cc(C#N)cc(C)c1Oc1nc(Nc2ccc(C#N)cc2)nc(N)c1Br [ETRAVIRINE],2.3
2,Cc1cc(C#N)cc(C)c1Oc1nc(Nc2ccc(C#N)cc2)ncc1/C=C/C(=O)NCCN1CCOCC1,18.5
3,Cc1cn([C@H]2C[C@H](N=[N+]=[N-])[C@@H](CO)O2)c(=O)[nH]c1=O [ZIDOVUDINE],12.6

# Test system: Human immunodeficiency virus 1
# Assay: Antiviral activity against HIV-1 harboring reverse transcriptase Y181C mutant infected in human MT4 cells assessed as inhibition of virus induced cytopathic effect measured after 5 days by MTT assay
# Assay type: functional, organism-based
# Details: Human immunodeficiency virus 1, MT4, 120 h
# Outline: as §1
row,Structure (SMILES),EC50 [nM]
1,Cc1cc(C#N)cc(C)c1Oc1nc(Nc2ccc(C#N)cc2)ncc1/C=C/C(=O)NCCN1CCOCC1,108
2,Cc1cn([C@H]2C[C@H](N=[N+]=[N-])[C@@H](CO)O2)c(=O)[nH]c1=O [ZIDOVUDINE],8.7

# Test system: Human immunodeficiency virus 1
# Assay: Antiviral activity against HIV-1 harboring reverse transcriptase Y188L mutant infected in human MT4 cells assessed as inhibition of virus induced cytopathic effect measured after 5 days by MTT assay
# Assay type: functional, organism-based
# Details: Human immunodeficiency virus 1, MT4, 120 h
# Outline: as §1
row,Structure (SMILES),EC50 [nM]
1,Cc1cc(C#N)cc(C)c1Oc1nc(Nc2ccc(C#N)cc2)nc(N)c1Br [ETRAVIRINE],15.5
2,Cc1cc(C#N)cc(C)c1Oc1nc(Nc2ccc(C#N)cc2)ncc1/C=C/C(=O)NCCN1CCOCC1,123
3,Cc1cn([C@H]2C[C@H](N=[N+]=[N-])[C@@H](CO)O2)c(=O)[nH]c1=O [ZIDOVUDINE],9.9

# Test system: Human immunodeficiency virus 1
# Assay: Antiviral activity against HIV-1 harboring reverse transcriptase E138K mutant infected in human MT4 cells assessed as inhibition of virus induced cytopathic effect measured after 5 days by MTT assay
# Assay type: functional, organism-based
# Details: Human immunodeficiency virus 1, MT4, 120 h
# Outline: as §1
row,Structure (SMILES),EC50 [nM]
1,Cc1cc(C#N)cc(C)c1Oc1nc(Nc2ccc(C#N)cc2)ncc1/C=C/C(=O)NCCN1CCOCC1,21.8
2,Cc1cn([C@H]2C[C@H](N=[N+]=[N-])[C@@H](CO)O2)c(=O)[nH]c1=O [ZIDOVUDINE],14.5

# Test system: Human immunodeficiency virus 1
# Assay: Antiviral activity against HIV-1 harboring reverse transcriptase F227L/V106A mutant infected in human MT4 cells assessed as inhibition of virus induced cytopathic effect measured after 5 days by MTT assay
# Assay type: functional, organism-based
# Details: Human immunodeficiency virus 1, MT4, 120 h
# Outline: as §1
row,Structure (SMILES),EC50 [nM]
1,Cc1cc(C#N)cc(C)c1Oc1nc(Nc2ccc(C#N)cc2)nc(N)c1Br [ETRAVIRINE],8.2
2,Cc1cc(C#N)cc(C)c1Oc1nc(Nc2ccc(C#N)cc2)ncc1/C=C/C(=O)NCCN1CCOCC1,462
3,Cc1cn([C@H]2C[C@H](N=[N+]=[N-])[C@@H](CO)O2)c(=O)[nH]c1=O [ZIDOVUDINE],4.7

# Test system: Human immunodeficiency virus 1
# Assay: Antiviral activity against HIV-1 harboring reverse transcriptase RES056 mutant infected in human MT4 cells assessed as inhibition of virus induced cytopathic effect measured after 5 days by MTT assay
# Assay type: functional, organism-based
# Details: Human immunodeficiency virus 1, MT4, 120 h
# Outline: as §1
row,Structure (SMILES),EC50 [nM]
1,Cc1cc(C#N)cc(C)c1Oc1nc(Nc2ccc(C#N)cc2)nc(N)c1Br [ETRAVIRINE],60.2
2,Cc1cc(C#N)cc(C)c1Oc1nc(Nc2ccc(C#N)cc2)ncc1/C=C/C(=O)NCCN1CCOCC1,1750
3,Cc1cn([C@H]2C[C@H](N=[N+]=[N-])[C@@H](CO)O2)c(=O)[nH]c1=O [ZIDOVUDINE],20.1

# Test system: not listed separately
# Assay: Antiviral activity against HIV-2 ROD infected in human MT4 cells assessed as protection against virus-induced cytopathic effect measured after 5 days by MTT assay
# Details: Human immunodeficiency virus 2, ISOLATE ROD, MT4, 120 h
row,Structure (SMILES),EC50 [µM]
1,Cc1cc(C#N)cc(C)c1Oc1nc(Nc2ccc(C#N)cc2)ncc1/C=C/C(=O)NCCN1CCOCC1,> 22.4

# From ChEMBL document CHEMBL4819008, “Design, synthesis, and evaluation of "dual-site"-binding diarylpyrimidines targeting both NNIBP and the NNRTI adjacent site of the HIV-1 reverse transcriptase” (Eur J Med Chem, 2021)
